Laboratory results as given in ChEMBL document CHEMBL4689842, “EUbOPEN Chemogenomics Library wave 1” (2021).
Several values for one entry are separate records, joined by “and”; a condition that tells them apart may be missing. Identical values can stand only once.

Test system: HEK-293T
Test: Multiplex assay against HEK293T
Type: toxicity, cell-based
Conditions: human
In short: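 Tubulin, mitochondrial-mass and membrane-permeability phenotypes are per cents of healthy-nucleus cells. Cells were gated by CellPathfinder machine learning into Hoechst high-intensity objects or normal cells, normal cells into healthy, pyknosed or fragmented nuclei, and pyknosed cells into mitotic or apoptotic. Before that, live cells stained at seeding with Hoechst33342, BioTracker Green Microtubule Cytoskeleton Dye, MitoTracker Red and Annexin V Alexa Fluor 680 were imaged on a CQ1 microscope at 37°C and 5% CO2 after compound addition.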

[1] = 12 h, 1 µM, compound concentration 1 uM, replicate 1
[2] = 12 h, 1 µM, compound concentration 1 uM, replicate 2
[3] = 12 h, 10 µM, compound concentration 10 uM, replicate 1
[4] = 12 h, 10 µM, compound concentration 10 uM, replicate 2
[5] = 24 h, 1 µM, compound concentration 1 uM, replicate 1
[6] = 24 h, 1 µM, compound concentration 1 uM, replicate 2
[7] = 24 h, 10 µM, compound concentration 10 uM, replicate 1
[8] = 24 h, 10 µM, compound concentration 10 uM, replicate 2

SMILES: CCC1=C[C@@H]2C[N@](C1)Cc1c([nH]c3ccccc13)[C@@](C(=O)OC)(c1cc3c(cc1OC)N(C)[C@H]1[C@@](O)(C(=O)OC)[C@H](OC(C)=O)[C@]4(CC)C=CCN5CC[C@]31[C@@H]54)C2.O=C(O)C(O)C(O)C(=O)O.O=C(O)C(O)C(O)C(=O)O [VINORELBINE TARTRATE]
- Population Apoptotic (%) [1]: 25% and 14%
- Population Fragmented Nuclei (%) [1]: 25% and 16%
- Population Healthy Nuclei (%) [1]: 32% and 48%
- Population Hoechst High Intensity Objects (%) [1]: 18% and 15%
- Population Mitochondria Different-Phenotype (%) [1]: 18% and 9%
- Population Mitotic Cells (%) [1]: 75% and 85%
- Population Normal (%) [1]: 81% and 84%
- Population Pyknosed Nuclei (%) [1]: 41% and 35%
- Total Cell Count [1]: 502 and 565
- Population Apoptotic (%) [2]: 17% and 8%
- Population Fragmented Nuclei (%) [2]: 3% and 4%
- Population Healthy Nuclei (%) [2]: 57% and 63%
- Population Hoechst High Intensity Objects (%) [2]: 4% and 3%
- Population Membrane Permeable-Phenotype (%) [2]: 12% and 0%
- Population Mitochondria Different-Phenotype (%) [2]: 27% and 14%
- Population Mitotic Cells (%) [2]: 83% and 91%
- Population Normal (%) [2]: 95% and 96%
- Population Pyknosed Nuclei (%) [2]: 38% and 31%
- Total Cell Count [2]: 945 and 1247
- Population Apoptotic (%) [3]: 31% and 19%
- Population Fragmented Nuclei (%) [3]: 29% and 13%
- Population Healthy Nuclei (%) [3]: 22% and 49%
- Population Hoechst High Intensity Objects (%) [3]: 19% and 15%
- Population Mitochondria Different-Phenotype (%) [3]: 13% and 9%
- Population Mitotic Cells (%) [3]: 68% and 80%
- Population Normal (%) [3]: 80% and 84%
- Population Pyknosed Nuclei (%) [3]: 48% and 37%
- Total Cell Count [3]: 499 and 592
- Population Apoptotic (%) [4]: 13% and 7%
- Population Fragmented Nuclei (%) [4]: 3%
- Population Healthy Nuclei (%) [4]: 54% and 62%
- Population Hoechst High Intensity Objects (%) [4]: 2%
- Population Membrane Permeable-Phenotype (%) [4]: 10% and 0%
- Population Mitochondria Different-Phenotype (%) [4]: 22% and 16%
- Population Mitotic Cells (%) [4]: 86% and 92%
- Population Normal (%) [4]: 97%
- Population Pyknosed Nuclei (%) [4]: 41% and 33%
- Total Cell Count [4]: 964 and 1090
- Population Apoptotic (%) [5]: 13% and 28%
- Population Fragmented Nuclei (%) [5]: 15% and 27%
- Population Healthy Nuclei (%) [5]: 47% and 33%
- Population Hoechst High Intensity Objects (%) [5]: 12% and 20%
- Population Membrane Permeable-Phenotype (%) [5]: 0% and 13%
- Population Mitotic Cells (%) [5]: 86% and 71%
- Population Normal (%) [5]: 87% and 79%
- Population Pyknosed Nuclei (%) [5]: 36% and 38%
- Total Cell Count [5]: 530 and 459
- Population Apoptotic (%) [6]: 14% and 8%
- Population Fragmented Nuclei (%) [6]: 7% and 9%
- Population Healthy Nuclei (%) [6]: 36% and 69%
- Population Hoechst High Intensity Objects (%) [6]: 6% and 3%
- Population Membrane Permeable-Phenotype (%) [6]: 8%
- Population Mitochondria Different-Phenotype (%) [6]: 28%
- Population Mitotic Cells (%) [6]: 85% and 91%
- Population Normal (%) [6]: 93% and 96%
- Population Pyknosed Nuclei (%) [6]: 55% and 21%
- Total Cell Count [6]: 914 and 1303
- Population Apoptotic (%) [7]: 20% and 38%
- Population Fragmented Nuclei (%) [7]: 16% and 29%
- Population Healthy Nuclei (%) [7]: 45% and 26%
- Population Hoechst High Intensity Objects (%) [7]: 9% and 20%
- Population Mitochondria Different-Phenotype (%) [7]: 10% and 13%
- Population Mitotic Cells (%) [7]: 79% and 61%
- Population Normal (%) [7]: 90% and 79%
- Population Pyknosed Nuclei (%) [7]: 37% and 44%
- Total Cell Count [7]: 529 and 482
- Population Apoptotic (%) [8]: 11% and 5%
- Population Fragmented Nuclei (%) [8]: 3% and 6%
- Population Healthy Nuclei (%) [8]: 37% and 72%
- Population Hoechst High Intensity Objects (%) [8]: 3% and 2%
- Population Membrane Permeable-Phenotype (%) [8]: 9% and 0%
- Population Mitotic Cells (%) [8]: 88% and 94%
- Population Normal (%) [8]: 96% and 97%
- Population Pyknosed Nuclei (%) [8]: 58% and 21%
- Total Cell Count [8]: 920 and 1144
